According to ChEMBL document CHEMBL1154894, “Paltolides A--C, anabaenopeptin-type peptides from the palau sponge Theonella swinhoei” (J Nat Prod, 2010):
The source made the active and inactive calls. The calls are words filed in the database; no cut-off is given here. Numbered stars: 1 amine (or outer) side, 2 acyl side, 3 side chain; on linkers, the order of the positions; unused ones are H or OH. Bridge positions count the residues as written; N and C are the ends. Square brackets hold non-standard residues; d marks the D form. Peptide text beside a SMILES is read from it. X1 = O=C([C@H](Cc1c[nH]c2cc(Cl)c(O)cc12)N[*:1])[*:2]; NMeL = CN[C@@H](CC(C)C)C(=O)O; CO = O=C([*:1])[*:2]

Experiments:
[1] = Cytotoxicity against african green monkey BSC1 cells assessed as cell viability up to 100 ug/ml after 72 hrs by MTT assay; format: cell-based; details: chlorocebus aethiops, bsc-1, 72 h
Summary of the method: (§1)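 MTT viability kit assay. Cells seeded at 2 × 10^4 per well and left to adhere 18 h. Exposed to compound for 24 h, then medium replaced or diluted 3-fold with fresh growth medium. Incubated a further 48 h before MTT read-out at A570. At least two separate experiments, each in duplicate.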

HCT-116 = experiment: Cytotoxicity against human HCT116 cells assessed as cell viability up to 100 ug/ml after 72 hrs by MTT assay; format: functional, cell-based; summary of the method: as §1
TZM = experiment: Cytotoxicity against human TZM-bl cells assessed as cell viability up to 100 ug/ml after 72 hrs by MTT assay; format: functional, cell-based; summary of the method: as §1
[2] = system: Human immunodeficiency virus 1; experiment: Antiviral activity against HIV1 expressing SF162 envelope assessed as inhibition of viral entry in human TZM-bl cells up to 100 ug/ml after 48 hrs by luciferase reporter gene assay; format: functional, organism-based
Summary of the method: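 Single-round HIV-1 neutralization in TZM-BL cells using virus pseudotyped with SF162 Envelope, under previously published conditions. At least two separate experiments, each run in duplicate.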

SMILES	Activity [1]	Activity (HCT-116)	Activity (TZM)	Activity [2]
CC(C)C[C@@H]1NC(=O)[C@H](C)NC(=O)[C@H](NC(=O)N[C@@H](CCCNC(=N)N)C(=O)O)CCCCNC(=O)[C@H](Cc2c[nH]c3cc(Cl)c(O)cc23)NC(=O)[C@H](CC(C)C)N(C)C1=O ({Arg-CO}-[dK]AL[NMeL][X1]; lactam 1-C)	Not Active	inactive	inactive	inactive
CC(C)C[C@@H]1NC(=O)[C@H](C)NC(=O)[C@H](NC(=O)N[C@@H](CCCNC(=N)N)C(=O)O)CCCCNC(=O)[C@H](Cc2c[nH]c3ccccc23)NC(=O)[C@H](CC(C)C)NC1=O [PALTOLIDE A]	Not Active	inactive	inactive	inactive
CC(C)C[C@@H]1NC(=O)[C@H](C)NC(=O)[C@H](NC(=O)N[C@@H](CCCNC(=N)N)C(=O)O)CCCCNC(=O)[C@H](Cc2c[nH]c3cc(Br)ccc23)NC(=O)[C@H](CC(C)C)N(C)C1=O [PALTOLIDE C]	Not Active	inactive	inactive	inactive
CC(C)C[C@@H]1NC(=O)[C@H](C)NC(=O)[C@H](NC(=O)N[C@@H](CCCNC(=N)N)C(=O)O)CCCCNC(=O)[C@H](Cc2c[nH]c3ccc(O)cc23)NC(=O)[C@H](CC(C)C)N(C)C1=O [PALTOLIDE B]	Not Active	inactive	inactive	inactive
